Reference: ChEMBL document CHEMBL1156797, “Synthesis and antiplasmodial activity of new indolone N-oxide derivatives” (J Med Chem, 2010)

How the values were obtained:
[1] = Cytotoxicity against human MCF7 cells after 48 hrs by MTT assay; type: cell-based
Plasmodium falciparum [2] = assay: Resistance index, ratio of IC50 for chloroquine-resistant Plasmodium falciparum FcB1 to IC50 for drug-sensitive Plasmodium falciparum 3D7; type: functional
[3] = Selectivity index, ratio of CC50 for human MCF7 cells to IC50 for chloroquine-resistant Plasmodium falciparum FcB1; type: functional
How it was run: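 XTT 0.5 mg/mL added for 180 min, formazan read at 450 nm, value taken from dose–response curves, two experiments in triplicate. This CC50 is divided by the FcB1 IC50 to give the index.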

Plasmodium falciparum [4] = assay: Antimalarial activity against chloroquine-resistant Plasmodium falciparum FcB1 assessed as [3H]hypoxanthine incorporation after 48 hrs by beta-counter; type: functional, organism-based; conditions: FcB1/Columbia
How it was run: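 Primary assay (Toulouse) on FcB1 cultured in RPMI with 25 mM HEPES and 10% human serum, O RBCs. Serial dilutions in triplicate, 2% parasitaemia, 2% haematocrit, 48 h at 37 °C, 5% CO2. [3H]-hypoxanthine added at 24 h, freeze-thaw harvest, β-counting. IC50 by linear regression on the linear segment of the semilog inhibition curve. Three independent repeats.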

Plasmodium falciparum [5] = assay: Antimalarial activity against drug-sensitive Plasmodium falciparum 3D7 assessed as [3H]hypoxanthine incorporation by scintillation counting; type: functional, organism-based
Plasmodium falciparum [6] = assay: Resistance index, ratio of IC50 for chloroquine-resistant Plasmodium falciparum K1 to IC50 for drug-sensitive Plasmodium falciparum 3D7; type: functional
Plasmodium falciparum [7] = assay: Antimalarial activity against Plasmodium falciparum K1 assessed as [3H]hypoxanthine incorporation by scintillation counting; type: functional, organism-based
[8] = Selectivity index, ratio of CC50 for human KB cells to IC50 for drug-sensitive Plasmodium falciparum 3D7; type: functional
How it was run: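 The 3D7 value came from [3H]hypoxanthine incorporation: synchronized culture at 0.5% parasitaemia, 2.5% hematocrit, Albumax-supplemented medium, 2-fold dilutions from 100 to 0.05 μM in triplicate, label added at 24 h and harvested at 48 h.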

[9] = Cytotoxicity against human KB cells after 72 hrs by alamar blue assay; type: cell-based
How it was run: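 KB cells were seeded at 4×10^4 cells/mL in RPMI 1640 with 10% heat-inactivated FCS and left 24 h at 37 °C, 5% CO2. A dilution series was added in triplicate for 72 h, then AlamarBlue for 2–4 h. Fluorescence was read at ex 530/em 585 nm, with podophyllotoxin as positive control and values from curve fitting.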

Plasmodium berghei [10] = assay: Antimalarial activity against Plasmodium berghei ANKA infected Swiss mice (Mus musculus) assessed as reduction in parasitemia at 30 mg/kg, intraperitoneally after 3 days measured on day 4; type: functional; parameters: scale not given: the % may be the effect or the level left; conditions: route intraperitoneal
How it was run: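 P. berghei ANKA in male Swiss outbred CD-1 mice (20 g), kept specific pathogen-free. Infection was iv with 2×10^6 infected red cells on day 0, then mice were randomized into groups of five per dose. Compound was given ip in 0.05% Tween 80. Parasitaemia was read from Giemsa-stained blood films on day 4 and expressed as % inhibition from group arithmetic mean parasitaemia versus the untreated group.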

Plasmodium berghei [11] = assay: Antimalarial activity against Plasmodium berghei ANKA infected Swiss mice (Mus musculus) assessed as reduction in parasitemia at 30 mg/kg, perorally after 3 days measured on day 4; type: functional; parameters: scale not given: the % may be the effect or the level left; conditions: route oral
How it was run: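 Male Swiss outbred CD-1 mice (20 g) were infected iv with 2×10^6 P. berghei ANKA-infected red cells and put in groups of five per dose. Dosing was by oral gavage in suspending vehicle (0.5% Na carboxymethylcellulose, 0.5% benzyl alcohol, 0.4% Tween 80, 0.9% NaCl), starting 3 h postinfection, then once daily on days 1–3. Day-4 Giemsa films; % inhibition against untreated mean parasitaemia.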

[12] = Metabolic stability in CD1 mouse liver microsomes assessed as half life; type: ADME, Microsome
[13] = Inhibition of beta-hematin formation assessed as biocrystallization by UV-visible assay; type: functional
Mus musculus = assay: Toxicity in Swiss mouse at 140 mg/kg, ip; type: organism-based; parameters: dose 140 mg/kg, route intraperitoneal; conditions: in vivo
Plasmodium berghei [14] = assay: Antimalarial activity against Plasmodium berghei NK65 infected Swiss mice (Mus musculus) assessed as reduction in parasitemia treated intraperitoneally for 3 days measured on day 4; conditions: NK65, ip
Plasmodium berghei [15] = assay: Antimalarial activity against Plasmodium berghei NK65 infected Swiss mice (Mus musculus) assessed as reduction in parasitemia at 48 mg/kg, intraperitoneally after 3 days measured on day 4; parameters: scale not given: the % may be the effect or the level left; conditions: route intraperitoneal

Row | SMILES | CC50 at 48 h [1] [nM] | Ratio IC50 (Plasmodium falciparum [2]) | Ratio CC50/IC50 [3] | IC50 (Plasmodium falciparum [4]) [nM] | IC50 (Plasmodium falciparum [5]) [nM] | Ratio IC50 (Plasmodium falciparum [6]) | IC50 (Plasmodium falciparum [7]) [nM] | Ratio CC50/IC50 [8] | CC50 at 72 h [9] [nM] | Activity (Plasmodium berghei [10]) [%] | Activity (Plasmodium berghei [11]) [%] | half-life [12] [min] | IC50 [13] | Activity (Mus musculus) | ED50 (Plasmodium berghei [14]) [mg/kg] | Activity (Plasmodium berghei [15]) [%]
1 | COc1ccc2c(c1)C(=O)C(c1ccc(Cl)cc1)=[N+]2[O-] | 21500 | 3.4 | 102 | 210 | 62 | 1 | 59 | 7564 | 469000 |  |  |  |  |  |  | 
2 | COc1ccc2c(c1)C(=O)C(c1ccc(OC(C)C)cc1)=[N+]2[O-] | > 32100 | 0.5 | > 1890 | 17 | 32 | 2.5 | 81.3 | 10031 | 321000 | 30.4 | 25.1 | 6 |  |  |  | 
3 | COc1ccc2c(c1)C(=O)C(c1ccc(C)cc1)=[N+]2[O-] | > 37500 | 1.9 | >721 | 52 | 27 | 0.7 | 20 | 2074 | 56000 |  |  |  |  |  |  | 
4 | COc1ccc2c(c1)C(=O)C(c1ccc(Oc3ccccc3)cc1)=[N+]2[O-] | 7700 | 5.2 | 40 | 193 | 37 | <0.04 | < 1.5 | 151 | 5600 |  |  |  |  |  |  | 
5 | COc1ccc2c(c1)C(=O)C(c1ccc(Cl)c(C(F)(F)F)c1)=[N+]2[O-] | 13500 | 0.7 | 270 | 50 | 69 | 0.1 | 5 | <20 | < 1400 |  |  |  |  |  |  | 
6 | COc1ccc2c(c1)C(=O)C(c1ccc(C)c(C)c1)=[N+]2[O-] | 26000 | 0.3 | 702.7 | 37 | 142 | 1.2 | 178 | 980 | 148000 |  |  |  |  |  |  | 
7 | COc1ccc2c(c1)C(=O)C(c1cccc(Cl)c1)=[N+]2[O-] | 5200 | 0.2 | 248 | 21 | 139 | 0.7 | 96 | 688 | 64000 |  |  |  |  |  |  | 
8 | O=C1C(c2ccccc2)=[N+]([O-])c2ccccc21 | 19500 |  | 22 | 889 |  |  |  |  |  |  |  |  | Not Active |  |  | 
9 | O=C1C(c2ccc(Cl)c(Cl)c2)=[N+]([O-])c2ccccc21 | 13700 | 1.6 | 88 | 155 | 98 | 0.8 | 80 | 5816 | 570000 |  |  |  |  |  |  | 
10 | COc1ccc2c(c1)C(=O)C(c1ccc(N(C)C)cc1)=[N+]2[O-] | 43900 | 2.9 | > 14600 | < 3 | 1.7 |  |  | 198823 | 338000 | 15.3 | 20.9 | 6 |  |  |  | 
11 | COc1ccc2c(c1)C(=O)C(c1ccc(C(F)(F)F)cc1)=[N+]2[O-] | 11700 | 86 | 273 | 43 | < 0.5 | 3.8 | 1.9 | >220 | 110000 |  |  |  |  |  |  | 
12 | COc1ccc2cc(C3=[N+]([O-])c4ccccc4C3=O)ccc2c1 | 15300 |  |  |  |  |  |  | 2589 | 233000 |  |  |  |  |  |  | 
13 | CCOc1ccc(C2=[N+]([O-])c3cc4c(cc3C2=O)OCO4)cc1 | 51900 |  | 332 | 156 |  |  |  |  |  |  |  |  | Not Active |  |  | 
14 | COc1ccc(C2=[N+]([O-])c3ccc(OC)cc3C2=O)cc1 | > 35300 | 0.5 | >882 | 40 | 82 | 0.2 | 16 | 10658 | 874000 |  |  |  |  |  |  | 
15 | O=C1C(c2ccc(Cl)cc2)=[N+]([O-])c2cc3c(cc21)OCO3 | 15900 | 1.3 | 212 | 75 | 58 | 1.5 | 88 | 450 | 27000 | 62.1 | 14.5 | < 1 |  | Non-toxic | 16 | 81
16 | COc1ccc(C2=[N+]([O-])c3ccccc3C2=O)cc1 | > 39500 | 1.9 | >202 | 195 | 101 | 1.2 | 124 | 4525 | 457000 | 40.5 | 32.4 | 16 |  |  |  | 
17 | C[C@H]1[C@H](OC(=O)CCC(=O)[O-])O[C@@H]2O[C@@]3(C)CC[C@H]4[C@H](C)CC[C@@H]1[C@@]24OO3.[Na+] [SODIUM ARESUNATE] | 9800 | 1.5 | 1633 | 6 | 4 | 1 | 4 | 9045 | 36200 |  |  |  |  |  |  | 
